Activity calls are given as the source filed them. The calls are words filed in the database; no cut-off is given here.
Tests used:
HCC1954 [1] = assay: Synergistic antiproliferative activity against human HCC1954 cells assessed as combination index at ED90 measured after 96 hrs in presence of lapatinib by celltiter-glo assay; assay type: functional
ZR-75-1 [2] = assay: Synergistic antiproliferative activity against human ZR-75-1 cells assessed as combination index at ED50 measured after 72 hrs in presence of docetaxel by celltiter-glo assay; assay type: functional
[3] = Toxicity in human NCI-H292 cells xenografted CD-1 mouse assessed as death at 120 mg/kg, po administered 3 times per week for 2 weeks starting 2 hrs post-erlotinib treatment and measured during compound dosing; assay type: organism-based; conditions: in vivo, 336 h
In short: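 NCI-H292 cells in 50% Matrigel/PBS injected s.c. into flank of female CD1-nude mice; dosing began after 2 wk at mean tumour 0.2 cm³, n = 5/group. […] Body weight and signs monitored; treatment ended day 16.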

PC-3 = assay: Antitumor activity against human PC-3 cells xenografted in CD1 nude mouse assessed as reduction in tumor volume at 120 mg/kg, po administered 3 times per week for 2 weeks and measured during compound dosing by caliper method; assay type: functional, organism-based
In short: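 Male CD1-nude mice received s.c. PC-3 cells and were treated from day 25 after implant, at 0.2 cm³, n = 5. Docetaxel (0.73% ethanol in saline) was given at 5 mg/kg i.v. on day 0. MK-2206 (30% Captisol) was given at 120 mg/kg po on days 1, 3, 5, 8, 10, 12. Caliper volume twice weekly.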

[4] = Toxicity in human NCI-H460 cells xenografted CD1 nude mouse assessed as body weight loss at 120 mg/kg, po administered 3 times per week for 2 weeks in presence of gemcitabine measured during compound dosing relative to control; assay type: organism-based; conditions: in vivo, 336 h
In short: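 CD1-nude mice with s.c. NCI-H460 xenografts, randomized at mean 0.2 cm³, n=5/group, dosing from day 8 post-implant. Body weight compared with vehicle-only controls.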

[5] = target: RAC-alpha serine/threonine-protein kinase (Homo sapiens) (UniProt P31749); assay: Inhibition of AKT in human HCC827 cells assessed as reduction in GSK3alpha/beta phosphorylation at S21/S9 residues at 5 umol/L measured after 5 hrs in presence of erlotinib by Western blot analysis; assay type: cell-based; conditions: dose 5.0 µmol/L
Calu-6 = assay: Synergistic antiproliferative activity against human Calu-6 cells assessed as combination index at ED75 measured after 72 hrs in presence of erlotinib by celltiter-glo assay; assay type: functional
In short: (§1)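 Cells grown in RPMI 1640 with 10% heat-inactivated FBS at 37°C, 5% CO₂. Seeded at 2 to 3 × 10³ per well; drugs added 24 h later. […] Viability read as cellular ATP by CellTiter-Glo. CI calculated by Chou–Talalay from median-effect plots at ED50, ED75 and ED90.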

BT-474 = assay: Synergistic antiproliferative activity against docetaxel pretreated human BT-474 cells assessed as combination index at ED90 measured after 72 hrs by celltiter-glo assay; assay type: functional
NCI-N87 [6] = assay: Synergistic antiproliferative activity against human NCI-N87 cells assessed as combination index at ED75 treated 24 hrs prior to lapatinib and measured after 72 hrs by celltiter-glo assay; assay type: functional; conditions: time 96 hrs
NCI-N87 [7] = assay: Synergistic antiproliferative activity against lapatinib pretreated human NCI-N87 cells assessed as combination index at ED50 measured after 72 hrs by celltiter-glo assay; assay type: functional
HCC1954 [8] = assay: Antiproliferative activity against human HCC1954 cells assessed as reduction in cell proliferation measured after 72 hrs by celltiter-glo assay; assay type: functional, cell-based; conditions: HCC1954, 72 h
In short: (§2)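 Cells in RPMI 1640 with 10% heat-inactivated FBS at 37°C and 5% CO₂ were seeded at 2 to 3 × 10³ per well. […] Growth was read as cellular ATP by CellTiter-Glo.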

[9] = Toxicity in human PC-3 cells xenografted CD1 nude mouse assessed as body weight loss at 120 mg/kg, po administered 3 times per week for 2 weeks measured during compound dosing relative to control; assay type: organism-based; conditions: in vivo, 336 h
In short: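 Male CD1-nude mice with s.c. PC-3 tumours (50% Matrigel/50% PBS, left flank), randomized at mean 0.2 cm³, n=5/group, treated from 25 d post-implant. Body weight monitored versus vehicle-only controls.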

ZR-75-1 [10] = assay: Synergistic antiproliferative activity against human ZR-75-1 cells assessed as combination index at ED90 measured after 72 hrs in presence of docetaxel by celltiter-glo assay; assay type: functional
MDA-MB-468 = assay: Synergistic antiproliferative activity against human MDA-MB-468 cells assessed as combination index at ED90 measured after 96 hrs in presence of lapatinib by celltiter-glo assay; assay type: functional
HCC1954 [11] = assay: Synergistic antiproliferative activity against lapatinib pretreated human HCC1954 cells assessed as combination index at ED75 measured after 72 hrs by celltiter-glo assay; assay type: functional
NCI-H292 = assay: Antitumor activity against human NCI-H292 cells xenografted in CD-1 mouse assessed as tumor growth suppression at 120 mg/kg, po administered 3 times per week for 2 weeks and measured twice a week during compound dosing by caliper method; assay type: functional, organism-based
In short: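 Female CD1-nude mice carried s.c. NCI-H292 cells in Matrigel/PBS and were randomized at 0.2 cm³, n = 5. […] MK-2206 (30% Captisol) was given 2 h later at 120 mg/kg po on days 0, 2, 4, 7, 9, 11, or at 360 mg/kg on days 0 and 7. Control received vehicle. Caliper volume twice weekly.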

NCI-N87 [12] = assay: Synergistic antiproliferative activity against human NCI-N87 cells assessed as combination index at ED90 treated 24 hrs prior to lapatinib and measured after 72 hrs by celltiter-glo assay; assay type: functional; conditions: time 96 hrs
HCC70 [13] = assay: Synergistic antiproliferative activity against human HCC70 cells assessed as combination index at ED90 measured after 72 hrs in presence of lapatinib by celltiter-glo assay; assay type: functional; in short: as §1
HCC1954 [14] = assay: Synergistic antiproliferative activity against human HCC1954 cells assessed as combination index at ED50 treated 24 hrs prior to lapatinib and measured after 72 hrs by celltiter-glo assay; assay type: functional; conditions: time 96 hrs
SK-BR-3 = assay: Synergistic antiproliferative activity against human SK-BR-3 cells assessed as combination index at ED90 measured after 96 hrs in presence of lapatinib by celltiter-glo assay; assay type: functional
A-431 = assay: Antiproliferative activity against human A-431 cells assessed as reduction in cell proliferation measured after 72 hrs by celltiter-glo assay; assay type: functional, cell-based; conditions: A-431, 72 h; in short: as §2
HCC70 [15] = assay: Synergistic antiproliferative activity against human HCC70 cells assessed as combination index at ED50 measured after 96 hrs in presence of lapatinib by celltiter-glo assay; assay type: functional
HCC70 [16] = assay: Synergistic antiproliferative activity against human HCC70 cells assessed as combination index at ED75 measured after 72 hrs in presence of docetaxel by celltiter-glo assay; assay type: functional; in short: as §1
[17] = target: RAC-alpha serine/threonine-protein kinase (Homo sapiens) (UniProt P31749); assay: Inhibition of AKT in human HCC827 cells assessed as reduction in AKT phosphorylation at S473 residue at 5 umol/L measured after 5 hrs in presence of erlotinib by Western blot analysis; assay type: cell-based; conditions: dose 5.0 µmol/L
HCC1954 [18] = assay: Synergistic antiproliferative activity against human HCC1954 cells assessed as combination index at ED90 measured after 72 hrs in presence of lapatinib by celltiter-glo assay; assay type: functional; in short: as §1

Sequence of RAC-alpha serine/threonine-protein kinase (Homo sapiens) (P31749 whole entry): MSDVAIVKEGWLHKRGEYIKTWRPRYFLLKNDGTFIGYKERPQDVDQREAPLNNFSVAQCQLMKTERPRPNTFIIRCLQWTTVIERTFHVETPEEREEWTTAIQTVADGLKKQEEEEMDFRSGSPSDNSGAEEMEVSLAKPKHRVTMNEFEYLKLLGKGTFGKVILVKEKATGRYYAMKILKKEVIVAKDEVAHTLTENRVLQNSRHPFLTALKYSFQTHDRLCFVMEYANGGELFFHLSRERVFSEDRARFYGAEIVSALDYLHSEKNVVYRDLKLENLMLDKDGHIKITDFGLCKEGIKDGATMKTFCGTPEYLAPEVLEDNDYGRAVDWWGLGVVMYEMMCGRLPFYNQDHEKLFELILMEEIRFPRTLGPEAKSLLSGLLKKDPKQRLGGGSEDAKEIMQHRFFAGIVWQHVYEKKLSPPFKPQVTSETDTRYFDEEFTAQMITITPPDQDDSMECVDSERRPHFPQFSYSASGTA

In the case of `Cl.NC1(c2ccc(-c3nc4ccn5c(=O)[nH]nc5c4cc3-c3ccccc3)cc2)CCC1`, the CI90 (HCC1954 [1]) is reported as 0.18, the CI50 (ZR-75-1 [2]) is reported as 0.1 and the Activity [3] is reported as “Non-Toxic”. The Activity (PC-3) was “Active”, the Activity [4] was 7% and the inhibition [5] was “Active”. For the same molecule, the CI75 (Calu-6) was 0.25, the CI90 (BT-474) was 0.3 and the CI75 (NCI-N87 [6]) was 0.18. It also gave a CI50 (NCI-N87 [7]) of 0.18, an IC50 (HCC1954 [8]) of 2.9 µM and an Activity [9] of 8%. The CI90 (ZR-75-1 [10]) was 0.4, the CI90 (MDA-MB-468) was 0.18 and the CI75 (HCC1954 [11]) was 0.18. For the same molecule, the Activity (NCI-H292) was “inactive”, the CI90 (NCI-N87 [12]) was 0.18 and the CI90 (HCC70 [13]) was 0.2. For the same molecule, the CI50 (HCC1954 [14]) was 0.18, the CI90 (SK-BR-3) was 0.18 and the IC50 (A-431) was 5.5 µM. The CI50 (HCC70 [15]) was 0.18, the CI75 (HCC70 [16]) was 0.7 and the inhibition [17] was “Active”. The CI90 (HCC1954 [18]) was 0.11.
